ChEMBL document CHEMBL3994667, “Small Molecule Lysyl Oxidase-like 2 (LOXL2) Inhibitors: The Identification of an Inhibitor Selective for LOXL2 over LOX” (ACS Med Chem Lett, 2017)
pIC50: −log10 of the molar value. Activity calls are given as the source filed them. The rule behind the calls is not given here.

Legend:
[1] = target: T1, Lysyl oxidase homolog 3 (Homo sapiens, UniProt P58215); assay: Inhibition of recombinant human C-terminal His10-tagged LOXL3 (1 to 753 residues) assessed as reduction in H2O2 production using DAP as substrate preincubated for 2 hrs followed by substrate addition measured every 2 minutes for 50 minutes by Amplex red dye based fluorescence assay
T1 sequence (P58215 whole entry): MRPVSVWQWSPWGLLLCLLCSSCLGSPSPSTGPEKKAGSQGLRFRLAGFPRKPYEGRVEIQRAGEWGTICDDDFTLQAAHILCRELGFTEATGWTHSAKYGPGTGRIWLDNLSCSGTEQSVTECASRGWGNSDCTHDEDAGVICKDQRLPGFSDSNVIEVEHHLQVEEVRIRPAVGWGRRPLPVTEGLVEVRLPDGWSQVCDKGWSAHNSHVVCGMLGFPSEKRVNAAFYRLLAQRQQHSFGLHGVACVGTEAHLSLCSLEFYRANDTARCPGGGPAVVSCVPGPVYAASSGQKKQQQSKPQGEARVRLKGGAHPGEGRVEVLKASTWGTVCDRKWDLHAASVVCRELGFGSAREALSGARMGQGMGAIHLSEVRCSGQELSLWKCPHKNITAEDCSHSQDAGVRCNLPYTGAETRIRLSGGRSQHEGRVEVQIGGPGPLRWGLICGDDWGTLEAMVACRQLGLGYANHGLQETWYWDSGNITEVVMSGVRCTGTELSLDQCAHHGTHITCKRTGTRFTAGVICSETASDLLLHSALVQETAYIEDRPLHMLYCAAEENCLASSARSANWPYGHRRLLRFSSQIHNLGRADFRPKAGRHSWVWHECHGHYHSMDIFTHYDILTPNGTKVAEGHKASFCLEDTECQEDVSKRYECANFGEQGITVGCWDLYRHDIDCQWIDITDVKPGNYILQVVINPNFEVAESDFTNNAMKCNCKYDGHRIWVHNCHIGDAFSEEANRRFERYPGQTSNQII

[2] = target: Cytochrome P450 3A4 (Homo sapiens, UniProt P08684); assay: Inhibition of CYP3A4 (unknown origin); assay type: ADME
[3] = target: T2, Amine oxidase [copper-containing] 3 (Homo sapiens) (UniProt Q16853); assay: Inhibition of SSAO in human plasma at 30 uM using benzylamine as substrate preincubated for 2 hrs followed by substrate addition measured every 30 secs for 15 minutes by Amplex red dye based fluorescence assay
T2 sequence (whole entry): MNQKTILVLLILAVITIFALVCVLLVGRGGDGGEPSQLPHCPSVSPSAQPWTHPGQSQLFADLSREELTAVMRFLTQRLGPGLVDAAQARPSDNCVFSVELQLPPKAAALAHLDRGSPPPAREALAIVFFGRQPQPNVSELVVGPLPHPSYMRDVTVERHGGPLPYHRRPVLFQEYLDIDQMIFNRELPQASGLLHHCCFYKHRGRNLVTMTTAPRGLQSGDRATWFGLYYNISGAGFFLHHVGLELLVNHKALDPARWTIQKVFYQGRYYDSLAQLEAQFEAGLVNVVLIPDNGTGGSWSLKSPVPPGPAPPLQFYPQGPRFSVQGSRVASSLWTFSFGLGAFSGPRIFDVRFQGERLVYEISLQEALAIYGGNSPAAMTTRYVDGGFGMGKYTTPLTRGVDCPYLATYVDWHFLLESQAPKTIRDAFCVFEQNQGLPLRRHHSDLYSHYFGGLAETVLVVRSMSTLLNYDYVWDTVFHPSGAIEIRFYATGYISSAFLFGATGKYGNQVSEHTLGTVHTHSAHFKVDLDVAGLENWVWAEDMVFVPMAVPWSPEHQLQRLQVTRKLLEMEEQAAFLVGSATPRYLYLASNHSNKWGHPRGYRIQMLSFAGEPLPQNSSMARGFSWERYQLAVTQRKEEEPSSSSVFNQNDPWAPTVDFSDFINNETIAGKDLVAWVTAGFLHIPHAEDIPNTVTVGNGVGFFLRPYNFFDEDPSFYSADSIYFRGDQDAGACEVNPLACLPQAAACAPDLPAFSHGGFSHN

[4] = target: Cytochrome P450 2C9 (Homo sapiens, UniProt P11712); assay: Inhibition of CYP2C9 (unknown origin); assay type: ADME
[5] = target: T3, Lysyl oxidase homolog 2 (Homo sapiens, UniProt Q9Y4K0); assay: Inhibition of full length recombinant human LOXL2 expressed in CHO cells assessed as reduction in H2O2 production using DAP as substrate preincubated for 2 hrs followed by substrate addition measured every 2 minutes for 50 minutes in presence of BSA by Amplex red dye based fluorescence assay
T3 sequence (Q9Y4K0 whole entry): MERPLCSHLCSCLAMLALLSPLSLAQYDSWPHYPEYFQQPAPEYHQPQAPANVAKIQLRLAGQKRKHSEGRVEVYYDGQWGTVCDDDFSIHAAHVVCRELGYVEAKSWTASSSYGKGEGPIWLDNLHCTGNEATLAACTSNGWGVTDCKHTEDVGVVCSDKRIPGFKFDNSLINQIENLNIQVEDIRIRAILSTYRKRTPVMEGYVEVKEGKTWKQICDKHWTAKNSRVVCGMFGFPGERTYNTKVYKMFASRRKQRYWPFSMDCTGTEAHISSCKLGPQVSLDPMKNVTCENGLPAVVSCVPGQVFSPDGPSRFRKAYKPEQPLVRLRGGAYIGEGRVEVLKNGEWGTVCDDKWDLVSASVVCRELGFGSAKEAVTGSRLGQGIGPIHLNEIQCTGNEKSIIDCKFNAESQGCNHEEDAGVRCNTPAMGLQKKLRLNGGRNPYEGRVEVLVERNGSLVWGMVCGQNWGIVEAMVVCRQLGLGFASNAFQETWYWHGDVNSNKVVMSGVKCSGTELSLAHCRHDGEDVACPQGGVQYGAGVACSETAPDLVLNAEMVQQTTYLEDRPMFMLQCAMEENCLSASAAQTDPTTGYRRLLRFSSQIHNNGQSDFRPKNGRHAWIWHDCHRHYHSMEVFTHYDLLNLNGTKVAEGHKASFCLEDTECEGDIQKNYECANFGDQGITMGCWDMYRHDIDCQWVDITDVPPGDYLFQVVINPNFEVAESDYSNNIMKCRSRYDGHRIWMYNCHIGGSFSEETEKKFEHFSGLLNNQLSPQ
Procedure, shortened: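 Serum-free concentrated conditioned medium from CHO cells stably expressing human LOXL2, supplemented with BSA. Compounds preincubated for 2 h (the screening preincubation time). Substrate was 1,5-diaminopentane, and the H2O2 formed was detected with Amplex Red. IC50 given as geometric mean x/÷ geometric SD over N determinations.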

[6] = target: T3, Lysyl oxidase homolog 2; assay: Inhibition of full length recombinant human LOXL2 expressed in CHO cells assessed as reduction in H2O2 production using DAP as substrate preincubated for 2 hrs followed by substrate addition measured every 2 minutes for 50 minutes by Amplex red dye based fluorescence assay

Cytochrome P450 2C9, sequence (P11712 whole entry): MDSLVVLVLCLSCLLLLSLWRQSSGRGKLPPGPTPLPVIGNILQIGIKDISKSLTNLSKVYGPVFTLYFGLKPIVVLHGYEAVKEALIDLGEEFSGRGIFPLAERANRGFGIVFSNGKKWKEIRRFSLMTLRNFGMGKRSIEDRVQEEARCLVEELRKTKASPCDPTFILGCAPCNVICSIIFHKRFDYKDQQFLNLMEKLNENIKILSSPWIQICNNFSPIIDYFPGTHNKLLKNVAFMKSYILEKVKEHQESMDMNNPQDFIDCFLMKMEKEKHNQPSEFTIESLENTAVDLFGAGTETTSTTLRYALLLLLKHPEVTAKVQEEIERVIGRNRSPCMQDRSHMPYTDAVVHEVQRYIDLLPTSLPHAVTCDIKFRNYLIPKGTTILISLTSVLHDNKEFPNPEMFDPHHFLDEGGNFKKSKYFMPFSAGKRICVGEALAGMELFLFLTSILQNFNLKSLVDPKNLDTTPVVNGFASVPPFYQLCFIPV
Cytochrome P450 3A4, sequence (P08684 whole entry): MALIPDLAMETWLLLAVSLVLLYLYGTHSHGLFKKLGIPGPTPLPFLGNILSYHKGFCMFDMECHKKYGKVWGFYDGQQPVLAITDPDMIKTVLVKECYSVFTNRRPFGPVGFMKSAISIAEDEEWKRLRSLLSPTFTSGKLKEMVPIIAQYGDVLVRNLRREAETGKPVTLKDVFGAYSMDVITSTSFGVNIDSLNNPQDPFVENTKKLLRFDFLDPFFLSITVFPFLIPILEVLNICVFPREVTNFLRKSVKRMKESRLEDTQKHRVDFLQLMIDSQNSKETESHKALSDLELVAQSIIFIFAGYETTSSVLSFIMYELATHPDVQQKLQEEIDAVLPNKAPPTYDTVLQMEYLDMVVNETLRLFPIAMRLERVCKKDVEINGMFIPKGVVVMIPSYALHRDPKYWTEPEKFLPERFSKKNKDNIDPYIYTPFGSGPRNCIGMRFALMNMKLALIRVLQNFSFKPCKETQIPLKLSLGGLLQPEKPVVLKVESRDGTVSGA

`NCc1ccnc(Cl)c1` was tested, and the pIC50 [1] was 6.67, the pIC50 [2] was < 4.52 and the inhibition [3] was “inactive”. For the same molecule, the pIC50 [4] was < 4.52, the pIC50 [5] was 6.72 and the pIC50 [6] was 6.90.
